# Laboratory results from ChEMBL document CHEMBL5257027 (Eur J Med Chem, 2016).
# Experiments:
# [1] = Antiproliferative activity against human Panel NCI-58 (58 Carcinoma cell lines) assessed as reduction in mean cell growth at 10 uM; assay type: functional; set-up: scale not given: the % may be the effect or the level left
# Outline: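 NCI 58-cell-line screen covering leukemia, NSCLC, colon, CNS, melanoma, ovarian, renal, prostate and breast lines. Compounds given once at […] (micromolar per the line). Percent inhibition taken as 100 minus growth percent. Panel line reports the mean over all 58 lines.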
# [2] = species: Homo sapiens; test: Inhibition of ABL […] mutant (unknown origin) at 10 uM using […] as substrate incubated for 40 mins in presence of [gamma33P]ATP by scintillation counting based hotspot kinase assay relative to control
# [3] = biological target: Tyrosine-protein kinase ABL1 (Homo sapiens) (UniProt P00519); test: Inhibition of ABL (unknown origin) at 10 uM using […] as substrate incubated for 40 mins in presence of [gamma33P]ATP by scintillation counting based hotspot kinase assay relative to control
# [4] = biological target: RAF proto-oncogene serine/threonine-protein kinase (Homo sapiens, UniProt P04049); test: Inhibition of RAF1 (unknown origin) at 10 uM using […] as substrate incubated for 40 mins in presence of [gamma33P]ATP by scintillation counting based hotspot kinase assay relative to control
# [5] = biological target: Epidermal growth factor receptor (Homo sapiens) (UniProt P00533); test: Inhibition of EGFR (unknown origin) at 10 uM using […] as substrate incubated for 40 mins in presence of [gamma33P]ATP by scintillation counting based hotspot kinase assay relative to control
# [6] = tested on: Serine/threonine-protein kinase B-raf (Homo sapiens), P15056 [V600E]; test: Inhibition of B-RAF V600E mutant (unknown origin) at 10 uM using […] as substrate incubated for 40 mins in presence of [gamma33P]ATP by scintillation counting based hotspot kinase assay relative to control
# [7] = biological target: Serine/threonine-protein kinase B-raf (Homo sapiens) (UniProt P15056); test: Inhibition of B-RAF (unknown origin) at 10 uM using […] as substrate incubated for 40 mins in presence of [gamma33P]ATP by scintillation counting based hotspot kinase assay relative to control
# [8] = tested on: NCI/ADR-RES; test: Cytotoxicity against human NCI/ADR-RES cells; assay type: functional
# Outline: (§1)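 Run in the US NCI 58-cell-line screen covering nine cancer types (leukemia, NSCLC, colon, CNS, melanoma, ovarian, renal, prostate, breast). Five-dose mode gave GI50, TGI and LC50 values for each cell line. In the single-dose pre-screen, % inhibition was taken as 100 minus growth percentage.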
# [9] = tested on: SK-MEL-5; test: Cytotoxicity against human SK-MEL-5 cells; assay type: functional; outline: as §1
# [10] = tested on: SNB-75; test: Cytotoxicity against human SNB-75 cells; assay type: functional; details: read-out: LC50 (the source's name); outline: as §1
# [11] = tested on: MDA-MB-468; test: Antiproliferative activity against human MDA-MB-468 cells assessed as total growth inhibition; assay type: functional
# Outline: (§2)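 NCI five-dose testing across the 58-line panel gives GI50, TGI and LC50 for each line. Subpanel lines report mean GI50 for each of the nine cancer types.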
# [12] = tested on: PC-3; test: Antiproliferative activity against human PC-3 cells assessed as total growth inhibition; assay type: functional; outline: as §2
# [13] = tested on: PC-3; test: Cytotoxicity against human PC-3 cells; assay type: functional; outline: as §1
# [14] = tested on: RXF 393; test: Antiproliferative activity against human RXF 393 cells assessed as total growth inhibition; assay type: functional; outline: as §2
# [15] = tested on: NCI/ADR-RES; test: Antiproliferative activity against human NCI/ADR-RES cells assessed as total growth inhibition; assay type: functional; outline: as §2
# [16] = tested on: HOP-92; test: Cytotoxicity against human HOP-92 cells; assay type: functional; outline: as §1
# [17] = tested on: K562; test: Cytotoxicity against human k562 cells; assay type: functional; details: read-out: LC50 (the source's name); outline: as §1
# [18] = tested on: SK-MEL-5; test: Antiproliferative activity against human SK-MEL-5 cells assessed as total growth inhibition; assay type: functional; outline: as §2
# [19] = tested on: SNB-75; test: Antiproliferative activity against human SNB-75 cells assessed as total growth inhibition; assay type: functional; outline: as §2
# [20] = tested on: RXF 393; test: Cytotoxicity against human RXF 393 cells; assay type: functional; outline: as §1
# [21] = tested on: HCT-15; test: Cytotoxicity against human HCT-15 cells; assay type: functional; details: read-out: LC50 (the source's name); outline: as §1
# [22] = tested on: HCT-15; test: Antiproliferative activity against human HCT-15 cells assessed as total growth inhibition; assay type: functional; outline: as §2
# [23] = tested on: COLO 205; test: Cytotoxicity against human COLO 205 cells; assay type: functional; outline: as §1
# [24] = tested on: COLO 205; test: Antiproliferative activity against human COLO 205 cells assessed as total growth inhibition; assay type: functional; outline: as §2
# [25] = tested on: HOP-92; test: Antiproliferative activity against human HOP-92 cells assessed as total growth inhibition; assay type: functional; outline: as §2
# [26] = tested on: K562; test: Antiproliferative activity against human K562 cells assessed as total growth inhibition; assay type: functional; outline: as §2
# [27] = tested on: MDA-MB-468; test: Antiproliferative activity against human MDA-MB-468 cells assessed as reduction in cell growth; assay type: functional; outline: as §2
# [28] = tested on: PC-3; test: Antiproliferative activity against human PC-3 cells assessed as reduction in cell growth; assay type: functional; outline: as §2
# [29] = tested on: RXF 393; test: Antiproliferative activity against human RXF 393 cells assessed as reduction in cell growth; assay type: functional; outline: as §2
# [30] = tested on: NCI/ADR-RES; test: Antiproliferative activity against human NCI/ADR-RES cells assessed as reduction in cell growth; assay type: functional; outline: as §2
# [31] = tested on: SK-MEL-5; test: Antiproliferative activity against human SK-MEL-5 cells assessed as reduction in cell growth; assay type: functional; outline: as §2
# [32] = tested on: SNB-75; test: Antiproliferative activity against human SNB-75 cells assessed as reduction in cell growth; assay type: functional; outline: as §2
# [33] = tested on: HCT-15; test: Antiproliferative activity against human HCT-15 cells assessed as reduction in cell growth; assay type: functional; outline: as §2
# [34] = tested on: COLO 205; test: Antiproliferative activity against human COLO 205 cells assessed as reduction in cell growth; assay type: functional; outline: as §2
# [35] = tested on: HOP-92; test: Antiproliferative activity against human HOP-92 cells assessed as reduction in cell growth; assay type: functional; outline: as §2
# [36] = tested on: K562; test: Antiproliferative activity against human K562 cells assessed as reduction in cell growth; assay type: functional; outline: as §2
# [37] = tested on: Panel breast (Carcinoma cell lines); test: Antiproliferative activity against human Panel breast (6 Carcinoma cell lines) assessed as reduction in mean cell growth; assay type: functional; outline: as §2
# [38] = tested on: Panel prostate (Carcinoma cell lines); test: Antiproliferative activity against human Panel prostate (2 Carcinoma cell lines) assessed as reduction in mean cell growth; assay type: functional; outline: as §2
# [39] = tested on: Panel renal (Carcinoma cell lines); test: Antiproliferative activity against human Panel renal (8 Carcinoma cell lines) assessed as reduction in mean cell growth; assay type: functional; outline: as §2
# [40] = tested on: Panel ovarian (Carcinoma cell lines); test: Antiproliferative activity against human Panel ovarian (7 Carcinoma cell lines) assessed as reduction in mean cell growth; assay type: functional; outline: as §2
# [41] = tested on: Panel CNS (Carcinoma cell lines); test: Antiproliferative activity against human Panel CNS (6 Carcinoma cell lines) assessed as reduction in mean cell growth; assay type: functional; outline: as §2
# [42] = tested on: Panel melanoma (Carcinoma cell lines); test: Antiproliferative activity against human Panel melanoma (9 Carcinoma cell lines) assessed as reduction in mean cell growth; assay type: functional; outline: as §2
# [43] = tested on: Panel colon (Carcinoma cell lines); test: Antiproliferative activity against human Panel colon (7 Carcinoma cell lines) assessed as reduction in mean cell growth; assay type: functional; outline: as §2
# [44] = Antiproliferative activity against human Panel non-small cell lung cancer (8 Carcinoma cell lines) assessed as reduction in mean cell growth; assay type: functional; details: Non-small cell lung cancer cell line; outline: as §2
# [45] = tested on: Panel leukemia (Carcinoma cell lines); test: Antiproliferative activity against human Panel leukemia (5 Carcinoma cell lines) assessed as reduction in mean cell growth; assay type: functional; outline: as §2
# [46] = biological target: Mitogen-activated protein kinase 14 (Homo sapiens) (UniProt Q16539); test: Inhibition of MAPK14 (p38 alpha) (unknown origin) at 10 uM using […] as substrate incubated for 40 mins in presence of [gamma33P]ATP by scintillation counting based hotspot kinase assay relative to control
# [47] = tested on: MDA-MB-468; test: Cytotoxicity against human MDA-MB-468 cells; assay type: functional; details: read-out: LC50 (the source's name); outline: as §1
# RAF proto-oncogene serine/threonine-protein kinase, sequence (P04049 whole entry): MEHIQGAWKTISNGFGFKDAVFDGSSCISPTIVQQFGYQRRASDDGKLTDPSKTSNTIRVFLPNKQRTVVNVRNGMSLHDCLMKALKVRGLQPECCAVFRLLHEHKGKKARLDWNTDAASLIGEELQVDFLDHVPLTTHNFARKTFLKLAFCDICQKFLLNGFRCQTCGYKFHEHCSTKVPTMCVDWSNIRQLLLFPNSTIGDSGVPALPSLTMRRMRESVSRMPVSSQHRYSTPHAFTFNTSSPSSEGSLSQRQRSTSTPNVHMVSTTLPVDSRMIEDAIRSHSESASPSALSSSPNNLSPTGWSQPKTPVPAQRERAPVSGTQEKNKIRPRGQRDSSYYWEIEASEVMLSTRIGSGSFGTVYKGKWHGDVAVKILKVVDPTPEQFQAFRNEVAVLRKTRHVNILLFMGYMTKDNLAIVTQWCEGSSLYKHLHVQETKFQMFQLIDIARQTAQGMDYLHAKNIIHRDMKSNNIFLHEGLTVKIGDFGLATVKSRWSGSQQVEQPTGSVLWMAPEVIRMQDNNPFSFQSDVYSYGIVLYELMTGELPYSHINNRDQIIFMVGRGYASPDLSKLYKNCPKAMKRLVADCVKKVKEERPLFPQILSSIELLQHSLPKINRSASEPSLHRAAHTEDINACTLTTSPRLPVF
# Serine/threonine-protein kinase B-raf (Homo sapiens), P15056 [V600E], sequence (P15056 whole entry V600E): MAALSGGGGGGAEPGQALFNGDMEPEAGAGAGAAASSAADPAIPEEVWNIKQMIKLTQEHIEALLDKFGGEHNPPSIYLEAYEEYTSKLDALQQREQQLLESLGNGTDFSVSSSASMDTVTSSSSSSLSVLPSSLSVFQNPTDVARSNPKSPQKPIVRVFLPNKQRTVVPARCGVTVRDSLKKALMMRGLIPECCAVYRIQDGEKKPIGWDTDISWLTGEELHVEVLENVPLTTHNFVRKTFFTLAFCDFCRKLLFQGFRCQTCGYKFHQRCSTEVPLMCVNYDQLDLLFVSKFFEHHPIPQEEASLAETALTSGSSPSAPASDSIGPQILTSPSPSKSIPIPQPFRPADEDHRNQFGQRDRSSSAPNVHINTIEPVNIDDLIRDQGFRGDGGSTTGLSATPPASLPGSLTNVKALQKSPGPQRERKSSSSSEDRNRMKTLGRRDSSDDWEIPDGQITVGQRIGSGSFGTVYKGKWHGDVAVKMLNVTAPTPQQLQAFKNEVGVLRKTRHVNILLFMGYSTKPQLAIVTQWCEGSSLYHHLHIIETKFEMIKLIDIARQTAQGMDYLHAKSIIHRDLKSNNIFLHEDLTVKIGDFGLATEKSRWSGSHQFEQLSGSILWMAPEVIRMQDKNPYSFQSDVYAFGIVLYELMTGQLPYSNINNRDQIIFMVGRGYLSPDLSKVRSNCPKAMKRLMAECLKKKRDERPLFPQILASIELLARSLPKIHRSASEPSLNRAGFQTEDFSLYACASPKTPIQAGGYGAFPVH
# Serine/threonine-protein kinase B-raf (Homo sapiens), sequence (P15056 whole entry): as the sequence (P15056 whole entry V600E) above, with E600V counted along it
# Tyrosine-protein kinase ABL1 (Homo sapiens), sequence (P00519 whole entry): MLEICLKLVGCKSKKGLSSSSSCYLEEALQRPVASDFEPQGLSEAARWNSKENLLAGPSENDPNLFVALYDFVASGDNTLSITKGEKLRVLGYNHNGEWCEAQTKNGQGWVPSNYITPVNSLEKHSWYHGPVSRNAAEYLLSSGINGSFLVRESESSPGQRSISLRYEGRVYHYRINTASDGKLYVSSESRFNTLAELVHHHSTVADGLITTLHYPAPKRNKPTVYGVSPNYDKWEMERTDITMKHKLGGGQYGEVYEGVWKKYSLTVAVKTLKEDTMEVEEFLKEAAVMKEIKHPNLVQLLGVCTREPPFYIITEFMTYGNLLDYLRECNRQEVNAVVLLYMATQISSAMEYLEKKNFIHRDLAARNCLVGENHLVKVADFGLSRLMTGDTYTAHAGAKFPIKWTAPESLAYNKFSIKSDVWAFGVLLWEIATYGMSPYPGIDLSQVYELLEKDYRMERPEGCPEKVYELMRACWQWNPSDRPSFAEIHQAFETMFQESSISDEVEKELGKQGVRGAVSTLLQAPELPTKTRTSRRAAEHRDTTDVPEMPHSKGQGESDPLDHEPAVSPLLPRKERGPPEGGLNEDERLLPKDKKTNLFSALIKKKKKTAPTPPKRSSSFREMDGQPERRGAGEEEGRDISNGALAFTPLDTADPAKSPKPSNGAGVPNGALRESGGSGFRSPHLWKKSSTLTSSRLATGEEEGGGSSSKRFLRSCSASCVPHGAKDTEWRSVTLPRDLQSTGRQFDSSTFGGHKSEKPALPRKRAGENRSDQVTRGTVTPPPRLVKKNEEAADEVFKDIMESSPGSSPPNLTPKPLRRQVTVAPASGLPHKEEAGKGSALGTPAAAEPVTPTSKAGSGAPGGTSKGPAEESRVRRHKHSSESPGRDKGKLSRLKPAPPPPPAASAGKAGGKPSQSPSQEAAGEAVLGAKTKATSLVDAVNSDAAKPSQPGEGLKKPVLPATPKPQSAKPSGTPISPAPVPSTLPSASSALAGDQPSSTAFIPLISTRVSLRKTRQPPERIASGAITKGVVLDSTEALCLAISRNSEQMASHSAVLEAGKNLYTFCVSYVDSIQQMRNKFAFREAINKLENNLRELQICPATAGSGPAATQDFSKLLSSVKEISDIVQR
# Epidermal growth factor receptor (Homo sapiens), sequence (P00533 whole entry): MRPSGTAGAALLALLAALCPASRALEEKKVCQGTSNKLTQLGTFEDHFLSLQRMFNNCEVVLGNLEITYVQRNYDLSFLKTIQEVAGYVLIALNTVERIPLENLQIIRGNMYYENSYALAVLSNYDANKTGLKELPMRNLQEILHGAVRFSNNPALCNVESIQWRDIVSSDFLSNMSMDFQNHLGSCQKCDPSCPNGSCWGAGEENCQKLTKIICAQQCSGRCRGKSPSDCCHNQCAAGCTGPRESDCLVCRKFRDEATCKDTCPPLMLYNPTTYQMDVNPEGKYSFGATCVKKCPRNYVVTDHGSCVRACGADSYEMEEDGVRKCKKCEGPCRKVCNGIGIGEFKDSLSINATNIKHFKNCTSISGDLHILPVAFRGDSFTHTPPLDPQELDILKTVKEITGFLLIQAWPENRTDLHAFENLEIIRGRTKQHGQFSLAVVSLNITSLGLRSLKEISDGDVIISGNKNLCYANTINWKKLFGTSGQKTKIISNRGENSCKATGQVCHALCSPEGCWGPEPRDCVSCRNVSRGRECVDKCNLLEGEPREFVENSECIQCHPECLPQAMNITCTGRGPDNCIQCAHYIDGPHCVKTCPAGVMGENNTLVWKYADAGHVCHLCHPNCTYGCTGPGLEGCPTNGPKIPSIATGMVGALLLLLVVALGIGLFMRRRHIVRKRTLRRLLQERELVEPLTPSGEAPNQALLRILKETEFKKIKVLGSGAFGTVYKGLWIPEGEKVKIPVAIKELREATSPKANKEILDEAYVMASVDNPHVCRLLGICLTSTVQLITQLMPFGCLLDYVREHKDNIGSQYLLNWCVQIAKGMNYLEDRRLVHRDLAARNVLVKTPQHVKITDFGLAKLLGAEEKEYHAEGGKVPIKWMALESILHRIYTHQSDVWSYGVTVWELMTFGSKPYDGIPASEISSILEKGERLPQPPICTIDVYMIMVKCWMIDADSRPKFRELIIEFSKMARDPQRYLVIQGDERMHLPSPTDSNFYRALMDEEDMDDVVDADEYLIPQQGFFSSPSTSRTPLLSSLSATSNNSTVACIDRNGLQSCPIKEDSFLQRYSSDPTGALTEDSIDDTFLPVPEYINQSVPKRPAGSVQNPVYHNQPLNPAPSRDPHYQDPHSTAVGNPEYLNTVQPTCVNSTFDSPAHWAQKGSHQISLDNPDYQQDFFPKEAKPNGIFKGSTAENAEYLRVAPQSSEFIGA
# Mitogen-activated protein kinase 14 (Homo sapiens), sequence (Q16539 whole entry): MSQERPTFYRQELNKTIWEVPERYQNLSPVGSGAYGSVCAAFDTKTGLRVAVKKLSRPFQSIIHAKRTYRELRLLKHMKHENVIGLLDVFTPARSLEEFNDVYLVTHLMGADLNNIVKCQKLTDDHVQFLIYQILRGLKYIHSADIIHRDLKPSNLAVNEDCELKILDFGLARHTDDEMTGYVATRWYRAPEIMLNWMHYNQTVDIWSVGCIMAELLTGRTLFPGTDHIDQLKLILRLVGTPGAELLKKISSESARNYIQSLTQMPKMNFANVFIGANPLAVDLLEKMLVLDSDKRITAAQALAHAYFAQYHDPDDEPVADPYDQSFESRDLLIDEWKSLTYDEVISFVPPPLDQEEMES
smiles,measurement,setting,value
COc1cccc(-c2nn(-c3ccccc3)cc2-c2ccnc(NCCNC(=O)Nc3cccc(C(F)(F)F)c3)c2)c1,Activity,[1],>80%
same,inhibition,[2],2.92%
same,inhibition,[3],13.4%
same,inhibition,[4],45.1%
same,inhibition,[5],-2.09%
same,inhibition,[6],36.2%
same,inhibition,[7],14%
same,LC50,[8],100 µM
same,LC50,[9],7.82 µM
same,CC50,[10],100 µM
same,TGI,[11],3.5 µM
same,TGI,[12],15.7 µM
same,LC50,[13],100 µM
same,TGI,[14],4.63 µM
same,TGI,[15],5.75 µM
same,LC50,[16],100 µM
same,CC50,[17],100 µM
same,TGI,[18],3.55 µM
same,TGI,[19],100 µM
same,LC50,[20],25 µM
same,CC50,[21],100 µM
same,TGI,[22],4.7 µM
same,LC50 (lethal concentration 50%),[23],6.95 µM
same,TGI,[24],3.34 µM
same,TGI,[25],7.65 µM
same,TGI,[26],100 µM
same,GI50,[27],1.7 µM
same,GI50,[28],2.02 µM
same,GI50,[29],1.53 µM
same,GI50,[30],2.22 µM
same,GI50,[31],1.73 µM
same,GI50,[32],1.62 µM
same,GI50,[33],1.7 µM
same,GI50,[34],1.88 µM
same,GI50,[35],1.46 µM
same,GI50,[36],2.13 µM
same,GI50,[37],2.23 µM
same,GI50,[38],3.09 µM
same,GI50,[39],2.14 µM
same,GI50,[40],2.54 µM
same,GI50,[41],2.07 µM
same,GI50,[42],1.91 µM
same,GI50,[43],1.98 µM
same,GI50,[44],2.03 µM
same,GI50,[45],2.04 µM
O=C(NCCCNc1cc(-c2cn(-c3ccccc3)nc2-c2cccc(O)c2)ccn1)c1ccccc1,Activity,[1],>80%
same,inhibition,[2],9.61%
same,inhibition,[3],16%
same,inhibition,[4],39.6%
same,inhibition,[46],74.5%
same,inhibition,[5],3.72%
same,inhibition,[6],34.4%
same,inhibition,[7],10.8%
same,LC50,[8],100 µM
same,LC50,[9],6.54 µM
same,CC50,[10],100 µM
same,TGI,[11],3.36 µM
same,TGI,[12],15.2 µM
same,LC50,[13],100 µM
same,TGI,[14],6.2 µM
same,TGI,[15],9.79 µM
same,LC50,[16],100 µM
same,CC50,[17],100 µM
same,TGI,[18],3.12 µM
same,TGI,[19],46.9 µM
same,LC50,[20],100 µM
same,CC50,[21],100 µM
same,TGI,[22],5.12 µM
same,LC50 (lethal concentration 50%),[23],7.88 µM
same,TGI,[24],3.67 µM
same,TGI,[25],24.5 µM
same,GI50,[27],1.38 µM
same,GI50,[28],2.1 µM
same,GI50,[29],1.97 µM
same,GI50,[30],2.67 µM
same,GI50,[31],1.49 µM
same,GI50,[32],1.68 µM
same,GI50,[33],1.51 µM
same,GI50,[34],1.71 µM
same,GI50,[35],1.7 µM
same,GI50,[36],0.75 µM
same,GI50,[37],2.13 µM
same,GI50,[38],3.69 µM
same,GI50,[39],3.63 µM
same,GI50,[40],4.17 µM
same,GI50,[41],3.6 µM
same,GI50,[42],2.3 µM
same,GI50,[43],2.3 µM
same,GI50,[44],3.4 µM
same,GI50,[45],1.62 µM
CNC(=O)c1cc(Oc2ccc(NC(=O)Nc3ccc(Cl)c(C(F)(F)F)c3)cc2)ccn1 [SORAFENIB],CC50,[47],50.1 µM
same,CC50,[10],7.94 µM
same,TGI,[14],10 µM
same,TGI,[15],15.8 µM
same,CC50,[17],100 µM
same,CC50,[21],50.1 µM
same,TGI,[22],10 µM
same,TGI,[24],5.01 µM
same,TGI,[26],100 µM
same,GI50,[27],1.99 µM
same,GI50,[28],1.99 µM
same,GI50,[29],2.51 µM
same,GI50,[32],3.16 µM
same,GI50,[34],1.99 µM
same,GI50,[36],3.16 µM
same,GI50,[37],2.17 µM
same,GI50,[38],2.58 µM
same,GI50,[39],2.94 µM
same,GI50,[40],2.88 µM
same,GI50,[41],2.33 µM
same,GI50,[42],1.87 µM
same,GI50,[43],2.19 µM
same,GI50,[44],2.25 µM
same,GI50,[45],2.43 µM
